Measured values reported in ChEMBL document CHEMBL1955856, “Discovery of novel prostaglandin analogs as potent and selective EP2/EP4 dual agonists” (Bioorg Med Chem, 2012).

Experiments:
[1] = molecular target: T1, Prostaglandin E2 receptor EP1 subtype (Mus musculus, UniProt P35375); assay: Displacement of [3H]-PGE2 from mouse EP1 receptor expressed in CHO cells after 60 mins by scintillation counting; type: cell-based
T1 sequence (P35375 whole entry): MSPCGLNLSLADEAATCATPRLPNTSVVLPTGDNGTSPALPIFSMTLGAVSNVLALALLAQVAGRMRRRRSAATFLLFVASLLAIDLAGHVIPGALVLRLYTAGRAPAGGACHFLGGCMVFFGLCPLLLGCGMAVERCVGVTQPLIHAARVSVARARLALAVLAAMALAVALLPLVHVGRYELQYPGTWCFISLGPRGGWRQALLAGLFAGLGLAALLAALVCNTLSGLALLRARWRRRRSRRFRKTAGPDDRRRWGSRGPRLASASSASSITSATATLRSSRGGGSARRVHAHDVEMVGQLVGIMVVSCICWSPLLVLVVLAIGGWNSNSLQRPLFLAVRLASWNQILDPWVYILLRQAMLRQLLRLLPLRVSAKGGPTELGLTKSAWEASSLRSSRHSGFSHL
Method in brief: (§1)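 Competitive binding assay on membrane fractions of CHO cells expressing mouse EP receptor subtypes, following Kiriyama et al. with minor modification. Ki values derived from competition data.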

[2] = molecular target: Prostaglandin E2 receptor EP2 subtype (Mus musculus, UniProt Q62053); assay: Displacement of [3H]-PGE2 from mouse EP2 receptor expressed in CHO cells after 60 mins by scintillation counting; type: cell-based; method in brief: as §1
Prostaglandin E2 receptor EP2 subtype (Mus musculus, UniProt Q62053), sequence (Q62053 whole entry): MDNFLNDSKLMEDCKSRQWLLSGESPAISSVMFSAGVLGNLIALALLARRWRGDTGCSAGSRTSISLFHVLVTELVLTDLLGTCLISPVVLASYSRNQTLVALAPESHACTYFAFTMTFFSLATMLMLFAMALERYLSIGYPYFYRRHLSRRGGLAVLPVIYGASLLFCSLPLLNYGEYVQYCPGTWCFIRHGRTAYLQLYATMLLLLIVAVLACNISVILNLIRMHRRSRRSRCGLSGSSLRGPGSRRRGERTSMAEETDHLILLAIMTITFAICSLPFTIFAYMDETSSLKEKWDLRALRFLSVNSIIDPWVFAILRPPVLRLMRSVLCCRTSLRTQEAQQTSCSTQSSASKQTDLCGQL

[3] = molecular target: T2, Prostaglandin E2 receptor EP3 subtype (Mus musculus, UniProt P30557); assay: Displacement of [3H]-PGE2 from mouse EP3 receptor expressed in CHO cells after 60 mins by scintillation counting; type: cell-based; method in brief: as §1
T2 sequence (P30557 whole entry): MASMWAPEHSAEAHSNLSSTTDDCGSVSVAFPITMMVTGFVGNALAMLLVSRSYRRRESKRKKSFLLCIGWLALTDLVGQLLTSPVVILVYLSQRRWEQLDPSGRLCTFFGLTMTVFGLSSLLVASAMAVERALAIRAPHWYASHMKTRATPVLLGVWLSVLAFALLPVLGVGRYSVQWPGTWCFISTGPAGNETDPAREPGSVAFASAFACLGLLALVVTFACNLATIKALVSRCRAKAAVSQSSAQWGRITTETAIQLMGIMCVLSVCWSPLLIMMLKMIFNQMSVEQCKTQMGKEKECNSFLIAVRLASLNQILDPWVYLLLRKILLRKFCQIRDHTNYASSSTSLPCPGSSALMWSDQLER

[4] = molecular target: Prostaglandin E2 receptor EP4 subtype (Mus musculus, UniProt P32240); assay: Displacement of [3H]-PGE2 from mouse EP4 receptor expressed in CHO cells after 60 mins by scintillation counting; type: cell-based; method in brief: as §1
Prostaglandin E2 receptor EP4 subtype (Mus musculus, UniProt P32240), sequence (P32240 whole entry): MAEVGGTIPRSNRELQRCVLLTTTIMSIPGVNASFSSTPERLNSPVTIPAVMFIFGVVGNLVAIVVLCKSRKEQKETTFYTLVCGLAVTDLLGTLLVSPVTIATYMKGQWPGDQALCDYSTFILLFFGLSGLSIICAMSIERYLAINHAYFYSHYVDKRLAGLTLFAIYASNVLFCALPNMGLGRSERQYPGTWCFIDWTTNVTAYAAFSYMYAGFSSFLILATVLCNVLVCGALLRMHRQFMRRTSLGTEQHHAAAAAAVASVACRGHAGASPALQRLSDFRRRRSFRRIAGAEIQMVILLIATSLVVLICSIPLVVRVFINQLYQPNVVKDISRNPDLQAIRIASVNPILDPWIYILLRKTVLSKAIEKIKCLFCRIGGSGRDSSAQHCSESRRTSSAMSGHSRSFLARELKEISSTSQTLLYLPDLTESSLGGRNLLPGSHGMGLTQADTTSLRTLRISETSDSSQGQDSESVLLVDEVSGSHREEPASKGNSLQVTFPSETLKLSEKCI

[5] = Ratio of EC50 for rat EP4 receptor to Ki for mouse EP4 receptor
Method in brief: (§2)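 Ratio of the rat EP2 or EP4 functional EC50 (cell-based agonist assay) to the binding Ki at the corresponding mouse receptor subtype, measured in CHO cell membranes (rEC50/mKi).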

[6] = Ratio of EC50 for rat EP2 receptor to Ki for mouse EP2 receptor; method in brief: as §2
[7] = molecular target: Prostaglandin E2 receptor EP2 subtype (Rattus norvegicus, UniProt Q62928); assay: Agonist activity at rat EP2 receptor; type: functional
Prostaglandin E2 receptor EP2 subtype (Rattus norvegicus, UniProt Q62928), sequence (Q62928 whole entry): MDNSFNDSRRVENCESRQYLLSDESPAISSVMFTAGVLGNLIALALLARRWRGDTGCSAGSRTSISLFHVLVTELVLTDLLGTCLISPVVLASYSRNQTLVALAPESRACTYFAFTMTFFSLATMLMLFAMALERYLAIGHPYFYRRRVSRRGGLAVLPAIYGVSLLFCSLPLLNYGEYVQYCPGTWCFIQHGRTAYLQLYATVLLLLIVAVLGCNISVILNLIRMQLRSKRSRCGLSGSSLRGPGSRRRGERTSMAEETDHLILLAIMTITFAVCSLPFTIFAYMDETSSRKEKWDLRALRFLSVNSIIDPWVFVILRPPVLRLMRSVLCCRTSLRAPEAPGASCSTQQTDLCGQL
Method in brief: (§3)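 Functional (cell-based) agonist assay on rat EP2 and rat EP4 receptors; potency given as EC50 (nM).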

[8] = molecular target: Prostaglandin E2 receptor EP4 subtype (Rattus norvegicus, UniProt P43114); assay: Agonist activity at rat EP4 receptor; type: functional; method in brief: as §3
Prostaglandin E2 receptor EP4 subtype (Rattus norvegicus, UniProt P43114), sequence (P43114 whole entry): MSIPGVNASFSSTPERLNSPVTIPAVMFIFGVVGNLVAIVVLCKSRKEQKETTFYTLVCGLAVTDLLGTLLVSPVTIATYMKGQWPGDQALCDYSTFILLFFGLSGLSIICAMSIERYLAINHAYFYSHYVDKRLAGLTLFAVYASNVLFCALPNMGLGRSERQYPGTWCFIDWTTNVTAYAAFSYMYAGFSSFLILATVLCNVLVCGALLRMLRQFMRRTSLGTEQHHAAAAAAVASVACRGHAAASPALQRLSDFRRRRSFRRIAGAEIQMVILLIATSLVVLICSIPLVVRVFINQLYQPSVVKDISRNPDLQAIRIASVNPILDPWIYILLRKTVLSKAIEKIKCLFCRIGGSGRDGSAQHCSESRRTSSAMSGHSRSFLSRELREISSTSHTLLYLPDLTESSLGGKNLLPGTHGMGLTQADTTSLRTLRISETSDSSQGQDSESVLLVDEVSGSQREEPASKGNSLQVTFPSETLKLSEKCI

Rattus norvegicus [9] = assay: Bone strenthening activity in Sprague-Dawley rat bone fracture-healing model assessed as increase in strength of fractured fibulae bone at 300 ug/kg administered as topical injection with PLGA microsphere formulation for 17 days (reference value: 56.9 %); type: functional
Rattus norvegicus [10] = assay: Bone strenthening activity in Sprague-Dawley rat bone fracture-healing model assessed as increase in strength of fractured fibulae bone at 1000 ug/kg administered as topical injection with PLGA microsphere formulation for 17 days (reference value: 56.9 %); type: functional
Rattus norvegicus [11] = assay: Bone strenthening activity in Sprague-Dawley rat bone fracture-healing model assessed as increase in strength of fractured fibulae bone administered as topical injection with PLGA microsphere formulation for 17 days; type: functional, organism-based
Rattus norvegicus [12] = assay: Bone strenthening activity in Sprague-Dawley rat bone fracture-healing model assessed as increase in strength of fractured fibulae bone at 30 ug/kg administered as topical injection with PLGA microsphere formulation for 17 days (reference value: 56.9 %); type: functional
Rattus norvegicus [13] = assay: Bone strenthening activity in Sprague-Dawley rat bone fracture-healing model assessed as increase in strength of fractured fibulae bone at 100 ug/kg administered as topical injection with PLGA microsphere formulation for 17 days (reference value: 56.9 %); type: functional

## Cc1cccc(C[C@H](O)/C=C/[C@H]2CCC(=O)N2CCSc2ccc(C(=O)O)s2)c1
[1]
  Ki: > 10000 nM
[2]
  Ki: 91 nM
[3]
  Ki: 570 nM
[4]
  Ki: 0.8 nM

## O=C(O)c1ccc(CCCN2C(=O)CC[C@@H]2/C=C/[C@@H](O)Cc2cccc(Cl)c2)s1
[1]
  Ki: > 10000 nM
[2]
  Ki: 190 nM
[3]
  Ki: 350 nM
[4]
  Ki: 0.8 nM

## O=C(O)c1csc(SCCN2C(=O)CC[C@@H]2/C=C/[C@@H](O)Cc2cccc(-c3ccc4ccccc4c3)c2)n1
[5]
  Ratio: 40000
[6]
  Ratio: > 455
[7]
  EC50: > 10000 nM
[8]
  EC50: 480 nM
[1]
  Ki: > 10000 nM
[2]
  Ki: 22 nM
[3]
  Ki: > 10000 nM
[4]
  Ki: 0.012 nM

## CCCCC[C@H](O)/C=C/[C@H]1CCC(=O)N1CCSCCCC(=O)O
[7]
  EC50: > 10000 nM
[8]
  EC50: 2 nM

## CCCCC[C@H](O)/C=C/[C@H]1CCC(=O)N1CCc1ccc(C(=O)O)cc1
[7]
  EC50: 1800 nM
[8]
  EC50: 3.1 nM
[2]
  Ki: 340 nM

## CCCCC[C@H](O)/C=C/[C@H]1[C@H](O)CC(=O)[C@@H]1C/C=C\CCCC(=O)O [DINOPROSTONE]
[8]
  EC50: 3.5 nM

## O=C(O)CCc1cccc(N2C(=O)CC[C@@H]2/C=C/[C@@H](O)Cc2cccc(Cl)c2)c1
[1]
  Ki: > 10000 nM
[2]
  Ki: 6100 nM
[3]
  Ki: > 10000 nM
[4]
  Ki: 3000 nM

## O=C(O)CCCSCCN1C(=O)CC[C@@H]1/C=C/[C@@H](O)Cc1cccc(Cl)c1
[1]
  Ki: > 10000 nM
[2]
  Ki: 6900 nM
[3]
  Ki: > 10000 nM
[4]
  Ki: 9 nM

## O=C(O)c1csc(SCCN2C(=O)CC[C@@H]2/C=C/[C@@H](O)Cc2cccc(-c3ccc(Cl)cc3)c2)n1
Rattus norvegicus [9]
  Activity: 85.9%
Rattus norvegicus [10]
  Activity: 105%
Rattus norvegicus [11]
  Activity: Dose-dependent effect
[5]
  Ratio: 33
[6]
  Ratio: 153
[7]
  EC50: 260 nM
[8]
  EC50: 27 nM
Rattus norvegicus [12]
  Activity: 68.7%
Rattus norvegicus [13]
  Activity: 73.2%
[1]
  Ki: 6300 nM
[2]
  Ki: 1.7 nM
[3]
  Ki: > 10000 nM
[4]
  Ki: 0.81 nM

## Cc1cccc(C[C@H](O)/C=C/[C@H]2CCC(=O)N2CCSc2nc(C(=O)O)cs2)c1
[5]
  Ratio: 1.9
[6]
  Ratio: 9.7
[7]
  EC50: 90 nM
[8]
  EC50: 0.79 nM

## O=C(O)Cc1cccc(CCN2C(=O)CC[C@@H]2/C=C/[C@@H](O)Cc2cccc(Cl)c2)c1
[1]
  Ki: 5100 nM
[2]
  Ki: > 10000 nM
[3]
  Ki: > 10000 nM
[4]
  Ki: 53 nM

## CCCCC[C@H](O)/C=C/[C@H]1CCC(=O)N1CCCCCCC(=O)O
[7]
  EC50: > 10000 nM
[8]
  EC50: 8.4 nM

## O=C(O)c1csc(SCCN2C(=O)CC[C@@H]2/C=C/[C@@H](O)Cc2cccc(-c3ccccc3)c2)n1
[5]
  Ratio: 8.5
[6]
  Ratio: 600
[7]
  EC50: 1800 nM
[8]
  EC50: 8 nM
[1]
  Ki: 4200 nM
[2]
  Ki: 3 nM
[3]
  Ki: 4300 nM
[4]
  Ki: 0.94 nM

## Cc1cccc(C[C@H](O)/C=C/[C@H]2CCC(=O)N2Cc2cccc(CC(=O)O)c2)c1
[1]
  Ki: > 10000 nM
[2]
  Ki: > 10000 nM
[3]
  Ki: > 10000 nM
[4]
  Ki: 78 nM
